A word on the IC50: it is the concentration needed to halve the response being measured.

Consider 16 molecules from ChEMBL document CHEMBL3860059, “Design, Synthesis, and Biological Evaluation of First-in-Class Dual Acting Histone Deacetylases (HDACs) and Phosphodiesterase 5 (PDE5) Inhibitors for the Treatment of Alzheimer's Disease” (J Med Chem, 2016).

Bounds are passed on as bounds.

Assay [1] addresses T1, Protein deacetylase HDAC6 (Homo sapiens, UniProt Q9UBN7).
T1 sequence (Q9UBN7 whole entry): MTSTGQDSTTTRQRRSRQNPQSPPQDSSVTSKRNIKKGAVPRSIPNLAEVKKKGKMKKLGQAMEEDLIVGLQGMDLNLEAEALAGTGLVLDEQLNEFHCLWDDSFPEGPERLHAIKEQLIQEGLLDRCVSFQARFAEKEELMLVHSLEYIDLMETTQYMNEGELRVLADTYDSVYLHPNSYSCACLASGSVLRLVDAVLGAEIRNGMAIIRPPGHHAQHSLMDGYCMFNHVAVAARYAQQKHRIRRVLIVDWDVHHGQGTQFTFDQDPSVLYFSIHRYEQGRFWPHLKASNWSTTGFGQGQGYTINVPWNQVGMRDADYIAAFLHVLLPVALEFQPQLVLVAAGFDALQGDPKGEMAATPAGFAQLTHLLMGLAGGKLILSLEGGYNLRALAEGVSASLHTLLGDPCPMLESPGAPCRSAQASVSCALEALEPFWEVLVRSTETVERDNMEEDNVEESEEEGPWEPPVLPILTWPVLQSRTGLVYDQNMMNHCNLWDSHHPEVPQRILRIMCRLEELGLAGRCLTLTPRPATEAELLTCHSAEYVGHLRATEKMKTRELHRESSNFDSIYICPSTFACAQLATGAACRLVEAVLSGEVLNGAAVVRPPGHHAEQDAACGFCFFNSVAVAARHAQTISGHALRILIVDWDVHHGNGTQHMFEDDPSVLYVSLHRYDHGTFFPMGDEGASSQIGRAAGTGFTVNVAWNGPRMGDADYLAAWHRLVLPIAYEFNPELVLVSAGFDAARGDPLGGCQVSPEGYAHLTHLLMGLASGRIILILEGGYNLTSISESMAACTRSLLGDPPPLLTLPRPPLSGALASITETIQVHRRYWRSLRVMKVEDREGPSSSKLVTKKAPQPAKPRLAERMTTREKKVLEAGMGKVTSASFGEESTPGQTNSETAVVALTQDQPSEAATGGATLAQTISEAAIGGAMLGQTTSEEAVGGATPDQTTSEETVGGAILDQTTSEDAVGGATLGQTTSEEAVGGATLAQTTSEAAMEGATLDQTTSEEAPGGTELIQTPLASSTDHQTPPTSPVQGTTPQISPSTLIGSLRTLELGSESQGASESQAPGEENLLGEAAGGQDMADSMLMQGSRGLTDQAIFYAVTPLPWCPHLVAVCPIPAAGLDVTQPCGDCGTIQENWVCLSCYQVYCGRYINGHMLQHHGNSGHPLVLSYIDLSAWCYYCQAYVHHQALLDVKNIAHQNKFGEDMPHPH
Description: Inhibition of full length recombinant human N-terminal GST tagged HDAC6 expressed in baculovirus infected Sf9 cells using fluorogenic HDAC substrate after 30 mins by fluorescence analysis. Summed up: (§1)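 Full-length human recombinant HDAC1 (0.4 μg/mL final), HDAC2 (1.5 μg/mL), HDAC3/NCOR2 (0.1 μg/mL) or HDAC6 (3.6 μg/mL) with 10 μM fluorogenic acetyl-lysine substrate and 0.1 mg/mL BSA, 1% DMSO, 30 min at 37 °C; lysine developer 20 min at room temperature; fluorescence ex 355/em 460 nm. Vehicle = positive control, no enzyme = negative; IC50 from curve fit.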

A further assay has as its target Histone deacetylase 1 (Homo sapiens, UniProt Q13547). Description: Inhibition of full length recombinant human C-terminal His/Flag-tagged HDAC1 expressed in baculovirus infected Sf9 cells using fluorogenic HDAC substrate after 30 mins by fluorescence analysis. Summed up: as §1
The next assay addresses Histone deacetylase 2 (Homo sapiens, UniProt Q92769). Description: Inhibition of full length recombinant human C-terminal His-tagged HDAC2 expressed in baculovirus infected Sf9 cells using fluorogenic HDAC substrate after 30 mins by fluorescence analysis. Summed up: as §1
In assay [2] the target is cGMP-specific 3',5'-cyclic phosphodiesterase (Homo sapiens, UniProt O76074). Description: Inhibition of full length recombinant human N-terminal GST-tagged PDE5A1 expressed in baculovirus infected Sf9 cells using cGMP as substrate after 30 mins by HTRF assay. On the technique in general: Time-resolved FRET reads energy transfer from a long-lived donor to a nearby acceptor.

Chain of Histone deacetylase 2 (Q92769 whole entry): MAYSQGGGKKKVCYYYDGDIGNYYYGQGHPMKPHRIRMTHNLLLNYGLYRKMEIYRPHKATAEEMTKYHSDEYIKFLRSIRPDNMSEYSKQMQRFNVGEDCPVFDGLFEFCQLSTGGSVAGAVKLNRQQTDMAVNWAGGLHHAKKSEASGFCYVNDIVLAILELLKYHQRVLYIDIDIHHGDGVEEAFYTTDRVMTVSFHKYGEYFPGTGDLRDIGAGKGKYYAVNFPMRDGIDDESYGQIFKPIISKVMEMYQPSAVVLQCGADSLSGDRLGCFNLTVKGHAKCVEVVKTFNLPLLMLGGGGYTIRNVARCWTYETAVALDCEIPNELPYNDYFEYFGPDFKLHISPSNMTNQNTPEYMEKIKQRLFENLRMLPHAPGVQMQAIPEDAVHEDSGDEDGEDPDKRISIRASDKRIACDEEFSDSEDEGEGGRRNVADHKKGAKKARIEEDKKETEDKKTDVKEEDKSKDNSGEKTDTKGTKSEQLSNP
Chain of Histone deacetylase 1 (Q13547 whole entry): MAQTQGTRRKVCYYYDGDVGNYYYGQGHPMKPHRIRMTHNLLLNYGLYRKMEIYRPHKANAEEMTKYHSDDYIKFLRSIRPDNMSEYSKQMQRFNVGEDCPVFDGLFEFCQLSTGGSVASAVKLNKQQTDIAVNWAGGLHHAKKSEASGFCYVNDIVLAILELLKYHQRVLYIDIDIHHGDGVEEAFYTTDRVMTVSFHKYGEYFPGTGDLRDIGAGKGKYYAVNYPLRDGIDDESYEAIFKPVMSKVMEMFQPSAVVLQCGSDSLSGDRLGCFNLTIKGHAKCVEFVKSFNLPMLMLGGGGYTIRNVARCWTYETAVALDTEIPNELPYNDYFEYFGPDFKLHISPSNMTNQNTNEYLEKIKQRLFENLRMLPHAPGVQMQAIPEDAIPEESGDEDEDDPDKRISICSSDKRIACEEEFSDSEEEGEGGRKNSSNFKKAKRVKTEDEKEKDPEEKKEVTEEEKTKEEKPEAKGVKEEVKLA

For the molecule `CCCc1nn(C)c2c(=O)[nH]c(-c3cc(C4CCC(CC(=O)NO)CC4)ccc3OCC)nc12` (centres undefined), the IC50 in assay [1] was 5.13 µM; at Histone deacetylase 1, 6.91 µM; at Histone deacetylase 2, more than 20 µM; in assay [2] it was 0.07 µM.
Regarding `CCCc1nn(C)c2c(=O)[nH]c(-c3cc(Cc4ccc(/C=C/C(=O)NO)cc4)ccc3OCC)nc12`, the IC50 in assay [1] was 1.79 µM; on Histone deacetylase 1, 1.53 µM; at Histone deacetylase 2, more than 20 µM; in assay [2], 0.122 µM.
For `CCCc1nn(C)c2c(=O)[nH]c(-c3cc(N4CCC5(CCC(C(=O)NO)C5)CC4)ccc3OCC)nc12` (centres undefined) the same measures were 4.34 µM, 12.9 µM, more than 20 µM and 0.012 µM.
For `CCCc1nn(C)c2c(=O)[nH]c(-c3cc(C(=O)NO)ccc3OCC)nc12` the same measures were more than 20 µM, 6.42 µM, more than 20 µM and 0.005 µM.
As to `CCCc1nn(C)c2c(=O)[nH]c(-c3cc(S(=O)(=O)N4CCC(CCC(=O)NO)CC4)ccc3OCC)nc12`, the concentration for half-maximal inhibition (IC50) in assay [1] was determined as 0.087 µM; on Histone deacetylase 1, 0.406 µM; at Histone deacetylase 2, 1.94 µM; in assay [2], 0.0005 µM.
For `CCCc1nn(C)c2c(=O)[nH]c(-c3cc(N4CCCC5(CCC(C(=O)NO)CC5)C4)ccc3OCC)nc12` (centres undefined) the same measures were 10.1 µM, 9.27 µM, more than 20 µM and 0.04 µM.
On to `CCCc1nn(C)c2c(=O)[nH]c(-c3cc(CN4CC(C(=O)NO)C4)ccc3OCC)nc12`, for which the IC50 in assay [1] was more than 10 µM; at Histone deacetylase 1, more than 20 µM; on Histone deacetylase 2, more than 20 µM; in assay [2] it was 0.303 µM.
`CCCc1nn(C)c2c(=O)[nH]c(-c3cc(C4CC4C(=O)NO)ccc3OCC)nc12` (centres undefined): the IC50 in assay [1] is 5.37 µM; on Histone deacetylase 1 it was 8.75 µM; at Histone deacetylase 2 it was more than 20 µM; in assay [2], 0.02 µM.
Consider `CCCc1nn(C)c2c(=O)[nH]c(-c3cc(OC4CCC(C(=O)NO)CC4)ccc3OCC)nc12` (centres undefined), for which the IC50 is 2.33 µM in assay [1], 2.44 µM at Histone deacetylase 1, 9.83 µM at Histone deacetylase 2 and 0.011 µM in assay [2].
For `CCCc1nn(C)c2c(=O)[nH]c(-c3cc(S(=O)(=O)N4CCN(CCC(=O)NO)CC4)ccc3OCC)nc12` the same measures were 2.36 µM, 10.5 µM, more than 20 µM and 0.003 µM.
The corresponding values for `CCCc1nn(C)c2c(=O)[nH]c(-c3cc(CN4CCC(C(=O)NO)CC4)ccc3OCC)nc12` are 9.64 µM, 7.62 µM, more than 20 µM and 0.207 µM.
With `CCCc1nn(C)c2c(=O)[nH]c(-c3cc(NC4CCC(C(=O)NO)CC4)ccc3OCC)nc12` (centres undefined), the IC50 was 12.7 µM in assay [1], 5.98 µM at Histone deacetylase 1, more than 20 µM at Histone deacetylase 2 and 0.022 µM in assay [2].
The corresponding values for `CCCc1nn(C)c2c(=O)[nH]c(-c3cc(CC4CCN(CCC(=O)NO)CC4)ccc3OCC)nc12` are more than 20 µM, more than 20 µM, more than 20 µM and 0.057 µM.
The corresponding values for `CCCc1nn(C)c2c(=O)[nH]c(-c3cc(S(=O)(=O)N4CCN(CCCC(=O)NO)CC4)ccc3OCC)nc12` are 0.36 µM, 1.1 µM, 4.64 µM and 0.002 µM.
For `CCCc1nn(C)c2c(=O)[nH]c(-c3cc(-c4ccc(C(=O)NO)o4)ccc3OCC)nc12`, the IC50 in assay [1] was 5.57 µM; on Histone deacetylase 1 it was more than 20 µM; on Histone deacetylase 2 it was more than 20 µM; in assay [2], 0.005 µM.
Take `CCCc1nn(C)c2c(=O)[nH]c(-c3cc(CCC(=O)NO)ccc3OCC)nc12`: the IC50 in assay [1] was 2.12 µM; at Histone deacetylase 1, 4.81 µM; at Histone deacetylase 2, more than 20 µM; in assay [2] it was 0.046 µM.
